From ChEMBL document CHEMBL1126036, “Quinolone antibacterial agents. Synthesis and structure-activity relationships of a series of amino acid prodrugs of racemic and chiral 7-(3-amino-1-pyrrolidinyl)quinolones. Highly soluble quinolone prodrugs with in vivo pseudomonas activity” (J Med Chem, 1992)

Key:
Staphylococcus aureus [1] = assay: In vitro antibacterial activity against gram positive Staphylococcus aureus H-228.; format: functional
[2] = target: DNA gyrase (Escherichia coli) (UniProt P0AES6+P0AES4); assay: In vitro concentration inhibiting DNA gyrase induced cleavage in Escherichia coli H560.; format: functional
Method in brief: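 DNA gyrase test run as described in earlier work. The value is the drug concentration (µg/mL) needed to cause DNA cleavage.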

Mus musculus [3] = assay: In vivo potency against acute systemic infection in mouse caused by Streptococcus pyogenes C-203 on subcutaneous injection; format: functional; settings: sc, read-out: PD50
Method in brief: (§1)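 Acute systemic mouse infection. A single subcutaneous dose was injected at the time of challenge. Potency is reported as the median protective dose (PD50, mg/kg), determined by earlier published methods.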

Streptococcus pneumoniae [4] = assay: In vivo potency against acute systemic infection in mouse caused by Streptococcus pneumoniae SV-1 on subcutaneous injection.; format: functional; settings: sc, read-out: PD50; method in brief: as §1
[5] = Solubility (at pH 7.4); format: physicochemical; settings: buffer, read-out: S
Method in brief: (§2)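 Solubility was measured either from HPLC peak areas at equilibrium or by a conventional weight-per-volume method. All solutions were held for 24 h before measurement.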

[6] = Solubility (in 0.1 N HCl); format: physicochemical; settings: read-out: S; method in brief: as §2
Pseudomonas aeruginosa = assay: In vitro antibacterial activity against gram negative Pseudomonas aeruginosa UI-18.; format: functional
Escherichia coli [7] = assay: In vivo potency against acute systemic infection in mouse caused by Escherichia coli Vogel on oral administration by gavage.; format: functional; settings: read-out: PD50
Method in brief: (§3)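 Acute systemic mouse infection. A single oral dose was given by gavage at the time of challenge. Potency is reported as the median protective dose (PD50, mg/kg), determined by earlier published methods.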

Streptococcus pneumoniae [8] = assay: In vivo potency against acute systemic infection in mouse caused by Streptococcus pneumoniae SV-1 on oral administration by gavage.; format: functional; settings: read-out: PD50; method in brief: as §3
[9] = Aqueous solubility; format: physicochemical; settings: water (aqueous); read-out: S; method in brief: as §2
Escherichia coli [10] = assay: In vitro antibacterial activity against gram negative Escherichia coli Vogel.; format: functional
Mus musculus [11] = assay: In vivo potency against acute systemic infection in mouse caused by Streptococcus pyogenes C-203 on oral administration by gavage; format: functional; settings: read-out: PD50; method in brief: as §3
Enterococcus faecalis = assay: In vitro antibacterial activity against gram positive Enterococcus faecalis MGH-2.; format: functional
Klebsiella pneumoniae = assay: In vitro antibacterial activity against gram negative Klebsiella pneumoniae MGH-2.; format: functional
Staphylococcus aureus [12] = assay: In vitro antibacterial activity against gram positive Staphylococcus aureus UC76.; format: functional
Providencia rettgeri = assay: In vitro antibacterial activity against gram negative Providencia rettgeri M-1771.; format: functional
Streptococcus pyogenes = assay: In vitro antibacterial activity against gram positive Streptococcus pyogenes C-203.; format: functional
Enterobacter cloacae = assay: In vitro antibacterial activity against gram negative Enterobacter cloacae MA 2646.; format: functional
[13] = Solubility (at pH 4); format: physicochemical; settings: buffer, read-out: S; method in brief: as §2
Escherichia coli [14] = assay: In vivo potency against acute systemic infection in mouse caused by Escherichia coli vogel on subcutaneous injection.; format: functional; settings: sc, read-out: PD50; method in brief: as §1
Streptococcus pneumoniae [15] = assay: In vitro antibacterial activity against gram positive Streptococcus pneumoniae SV-1.; format: functional

Structure (SMILES) | MIC (Staphylococcus aureus [1]) [µg/mL] | Cleavage [2] [µg/mL] | ED50 (Mus musculus [3]) [mg/kg] | ED50 (Streptococcus pneumoniae [4]) [mg/kg] | solubility [5] [µg/mL] | solubility [6] [µg/mL] | MIC (Pseudomonas aeruginosa) [µg/mL] | ED50 (Escherichia coli [7]) [mg/kg] | ED50 (Streptococcus pneumoniae [8]) [mg/kg] | solubility [9] [µg/mL] | MIC (Escherichia coli [10]) [µg/mL] | MIC (Enterococcus faecalis) [µg/mL] | MIC (Klebsiella pneumoniae) [µg/mL] | MIC (Staphylococcus aureus [12]) [µg/mL] | MIC (Providencia rettgeri) [µg/mL] | MIC (Streptococcus pyogenes) [µg/mL] | MIC (Enterobacter cloacae) [µg/mL] | solubility [13] [µg/mL] | ED50 (Escherichia coli [14]) [mg/kg] | MIC (Streptococcus pneumoniae [15]) [µg/mL] | other results
C[C@H](N)C(=O)NC1CCN(c2cc3c(cc2F)c(=O)c(C(=O)O)cn3C2CC2)C1.Cl.O (stereo partly drawn) | 3.1 | 1 | 5 | 13 | 270 | > 100000 | 1.6 | 5 | > 100 | > 100000 | 0.4 | 1.6 | 0.8 | 0.4 | 1.6 | 0.4 | 0.8 | > 100000 | 0.5 | 0.4 | ED50 (Mus musculus [11]): > 100 mg/kg
Cl.NCCCC[C@H](N)C(=O)NC1CCN(c2c(F)cc3c(=O)c(C(=O)O)cn(C4CC4)c3c2F)C1.O (stereo partly drawn) | 0.4 | – | – | – | – | – | 12.5 | – | – | – | 6.3 | 6.3 | 12.5 | 0.2 | 12.5 | 6.3 | 3.1 | – | – | 6.3 | –
Cl.N[C@@H](Cc1ccccc1)C(=O)NC1CCN(c2cc3c(cc2F)c(=O)c(C(=O)O)cn3C2CC2)C1.O (stereo partly drawn) | 0.8 | 25 | – | 5 | 300 | 9200 | 6.3 | 5 | > 50 | 44000 | 0.8 | 0.4 | 3.1 | 0.2 | 3.1 | 0.4 | 0.8 | 66000 | 1 | 0.4 | –
Cl.NCCCC[C@H](N)C(=O)NC1CCN(c2cc3c(cc2F)c(=O)c(C(=O)O)cn3C2CC2)C1.O (stereo partly drawn) | 25 | – | – | 12 | 110 | 69000 | 25 | 10 | > 100 | 93000 | 12.5 | > 25 | 12.5 | 3.1 | 25 | 12.5 | 12.5 | > 100000 | 1 | 25 | –
Cl.Nc1c(F)c(N2CC[C@H](N)C2)c(F)c2c1c(=O)c(C(=O)O)cn2C1CC1.O | 0.006 | 0.1 | 5.5 | 6 | 50 | 250 | 0.025 | 1.2 | 10 | 2500 | 0.003 | 0.025 | 0.013 | 0.003 | 0.025 | 0.013 | 0.003 | 2300 | 0.4 | 0.006 | ED50 (Mus musculus [11]): 18 mg/kg
Cl.NCC(=O)NC1CCN(c2c(F)cc3c(=O)c(C(=O)O)cn(C4CC4)c3c2F)C1.O (stereo not drawn) | 0.4 | 5 | – | 16 | – | 4600 | 1.6 | 1 | 29 | 33000 | 0.2 | 0.4 | 0.4 | 0.1 | 0.4 | 0.2 | 0.2 | 20000 | 0.4 | 0.4 | –
Cl.NCC(=O)NC1CCN(c2c(F)c(N)c3c(=O)c(C(=O)O)cn(C4CC4)c3c2F)C1.O (stereo not drawn) | 0.4 | 5 | 8.1 | 16 | 70 | 3500 | 1.6 | 1 | 29 | 17000 | 0.2 | 0.4 | 0.4 | 0.1 | 0.4 | 0.2 | 0.2 | 69000 | 0.4 | 0.4 | ED50 (Mus musculus [11]): 36 mg/kg
